# According to paper PMC11078046 (JBMR Plus, 2024):
# How the values were obtained:
# [1] = humans, given intravenously; cited from earlier work
# [2] = test system: thyroparathyroidectomized (TPTx) rats; experiment: TPTx rat 28-day efficacy study; format: in vivo, Sprague–Dawley rats; settings: daily SC 10 nmol/kg
# Outline: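 Female thyroparathyroidectomised Crl-CD SD rats, 215–290 g, randomised on baseline serum calcium and body weight after 9 days of acclimation. Daily SC dosing in PBS (1 mL/kg) for 28 days. Jugular serum taken in two alternating cohorts on days 1, 12 and 27 at 0, 2, 6, 10 and 24 h, run on a Hitachi 7180 analyser (n = 5/cohort). Urine n = 10/group. Distal femur BMD by pQCT, n = 10/group.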
# [3] = test system: thyroparathyroidectomized (TPTx) rats; experiment: TPTx rat 7-day efficacy study; format: in vivo, Sprague–Dawley rats
# Outline: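 Female TPTx SD rats, 250–300 g, randomised on baseline calcium and weight (n = 12). Daily SC dosing in PBS (1 mL/kg) for 7 days. Day-1 jugular serum drawn from two cohorts at 0, 2, 6, 10, 18 and 24 h; calcium and phosphate measured on a Hitachi 7180. Predose serum on days −6, 4 and 7 assayed by osteocalcin, PINP and CTX-I ELISAs.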
Molecule,plasma half-life [1],"bone remodeling markers (osteocalcin, CTX, PINP) [2]","BMD, cortical region of the diaphysis (pQCT) ([2]; 28 days)","serum calcium ([2]; 28 days, days 1, 12, 27)","BMD, distal femur metaphysis (pQCT) ([2]; 28 days, vs TPTx: vehicle)","urinary calcium (creatinine-normalized) ([2]; days 1, 14, 27)",serum phosphate ([2]; days 12 and 27),"serum calcium, day 1 after first dose ([3]; SC 3 nmol/kg, 0–24 h)","bone formation markers osteocalcin and PINP ([3]; daily SC 3 nmol/kg, serum, days 4 and 7)","serum phosphate, days 4 and 7 ([3]; daily SC 3 nmol/kg, three timepoints)"
"PTH: endogenous human polypeptide, 84 amino acids in length",less than 10 min,,,,,,,,,
"PTH(1-84): Recombinant human PTH(1-84), Natpara (Takeda); native parathyroid hormone comparator (protein, UniProt P01270 32-115, looked up, Parathyroid hormone) Parathyroid hormone: SVSEIQLMHNLGKHLNSMERVEWLRKKLQDVHNFVALGAPLAPRDAGSQRPRKKEDNVLVESHEKSLGEADKADVNVLTKAKSQ",,"increased serum concentrations of osteocalcin and CTX, but had only minimal effect on PINP",small but statistically significant decrease in BMD,no increase or only small increases in serum calcium,unchanged or slightly increased,not significantly increased,much smaller decrease in serum phosphate,unaffected,only induced a small increase,only transiently lower serum phosphate at the 2 h timepoints
